Pemphigus Ab inh: inhibitors of pemphigus antibody binding to human desmoglein-3. P32926. binding (percent of control), % at 10 µM. DSG3-coupled beads, scFv-anti-DSG3-GFP binding, flow cytometry; hits give low values. hit rate 0.48% among 310,000. AID 588358;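 active means binding more than 3 SD below its plate's average and above zero; inconclusive means below that plate limit but binding exactly zero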;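 further: hits lower antibody fragment binding to DSG3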
LANA-H2A inh: blocks KSHV LANA binding to histone H2A/H2B. Q9QR71. cell-free LANA-H2A/H2B peptide, fluorescence polarization. inhibition, % (no concentration beside the values). hit rate 0.6% among 320,000; in the data active means inhibition mostly above about 10%, no sharp cut-off; inactive means mostly below about 6.7%
Arrestin-AP2 inh: blocks beta-arrestin peptide binding to AP2 adaptin; FITC-arrestin peptide / GST-AP2 beads, flow cytometry; AP2 beta2 appendage carries R879A mutation; inhibition, % at 10 µM; hit rate 0.31% among 340,000;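 active means inhibition above a set limit, near 3 SD of compounds lacking own fluorescence, cut at about 54% in these data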;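 further: plate controls were DMSO wells for no effect and 5 µM unlabelled arrestin peptide for full effect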
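Material – AP2 appendage R879A on GSH beads · Buffer or medium – PBS with 0.05% Tween 20 and 0.1% BSA · Probe or stimulus – fluorescein-tagged arrestin peptide at 50 nM final · Incubation – compound with beads 12 min RT, then probe 1 h RT · Detection – high-throughput flow cytometry of beads, ex 488, em 535 nm · Evaluation – percent response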
T cell HTS: T cell immune modulation candidate. 2C CD8+ T cell-vesicle binding, flow cytometry; hits give low values. response (vesicle binding), % at 7 µM. hit rate 0.068% among 330,000;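 active means response, share of CD8 T cells binding vesicles, and their 90th percentile fluorescence all below set limits, cut at about 80% in these data, passing the limit was not always enough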;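 further: values below 100% mean blocked vesicle binding to the CD8+ T cells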
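Benchmarks: naked versus QL9-loaded vesicles / Assay system: purified 2C TCR transgenic mouse naive CD8+ T cells / Technique: high-throughput flow cytometry with anti-B7-1 and anti-CD8 staining / Timing: Cell–vesicle co-incubation 1.5 h at 37 °C, staining 20 min on ice / Read-out: percent CD8+ FL2 mean versus row control / Probe or stimulus: QL9-loaded Drosophila micro-vesicles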
JMJD2C inh: blocks human GASC-1 demethylase activity; AID 2099; GST-JMJD2C(1-420) H3K9me3 demethylation, DELFIA europium; inhibition, % at 2.35 µM; hit rate 0.069% among 330,000; Q9H3R0;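 active means more than half of a compound's replicate wells show inhibition beyond 50%, single wells judged on their own value; inconclusive means some, but no more than half, of replicates pass 50% inhibition; inactive means no replicate passes 50% inhibition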;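 further: signal counts dimethyl H3K9 product captured on neutravidin plate; 0% = median of DMSO wells and 100% = 0.3 times that DMSO median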
Target sequence (Q9H3R0 1-420 limits assumed): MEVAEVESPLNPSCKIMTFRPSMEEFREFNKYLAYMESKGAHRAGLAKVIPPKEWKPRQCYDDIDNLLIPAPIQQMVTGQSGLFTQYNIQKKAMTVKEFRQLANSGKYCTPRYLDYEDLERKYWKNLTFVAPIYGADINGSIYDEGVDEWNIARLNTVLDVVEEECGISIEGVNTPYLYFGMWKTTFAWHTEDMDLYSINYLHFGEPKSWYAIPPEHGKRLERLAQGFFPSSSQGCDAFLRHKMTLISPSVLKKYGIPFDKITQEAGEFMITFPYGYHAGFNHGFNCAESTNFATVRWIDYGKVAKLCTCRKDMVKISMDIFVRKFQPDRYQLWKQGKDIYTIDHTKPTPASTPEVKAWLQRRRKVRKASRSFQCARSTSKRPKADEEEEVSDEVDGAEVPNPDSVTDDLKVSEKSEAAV
HDAC3 inh: inhibitors of human histone deacetylase 3; O15379; recombinant HDAC3, fluorogenic peptide/trypsin coupled, fluorescence; inhibition, % at 8.3 µM; hit rate 0.15% among 320,000; AID 2718; in the data active means inhibition above about 26%, passing the limit was not always enough; inconclusive means no clear call, values can overlap the other calls
An asterisk follows results filed as active. Rows were chosen to be rich in hits. Some 1.6% of all compounds tested hit in one or more screens of this group.

How did COc1ccc(S(=O)(=O)NCC2CCCN(Cc3cccnc3)C2)cc1 (stereo not drawn) do in these assays?
Pemphigus Ab inh: 98; LANA-H2A inh: -7; Arrestin-AP2 inh: 27; T cell HTS: 218; JMJD2C inh: -15; HDAC3 inh: -4

What do the screens show for `Cc1c(OCC(=O)N2CCC(C(=O)NCCCC(=O)O)CC2)ccc2c1oc(=O)c1ccccc12`?
Pemphigus Ab inh: 102; LANA-H2A inh: -5; Arrestin-AP2 inh: 17; T cell HTS: 440; JMJD2C inh: -5; HDAC3 inh: -26

Results for CN(NC1OC(=O)c2ccccc21)c1ccc(C(F)(F)F)cc1[N+](=O)[O-] (stereo not drawn) ?
Pemphigus Ab inh: 84*; LANA-H2A inh: 9; Arrestin-AP2 inh: 3; T cell HTS: 456; JMJD2C inh: 6; HDAC3 inh: -4

Results for COc1cc(/C=C/C(=O)OCC(=O)Nc2oc(C)c3c(C)n[nH]c(=O)c23)ccc1OC(F)F ?
Pemphigus Ab inh: 104; LANA-H2A inh: 1; Arrestin-AP2 inh: -5; T cell HTS: 207; JMJD2C inh: -2; HDAC3 inh: 1

What do the screens show for `O=C(COC(=O)Cc1c[nH]c2ccccc12)Nc1cccc2ccccc12`?
Pemphigus Ab inh: 94; LANA-H2A inh: 14*; Arrestin-AP2 inh: 0; T cell HTS: 304; JMJD2C inh: 4; HDAC3 inh: 1

Results for O=C(COC(=O)/C=C/c1ccccc1)Nc1ccc2c(c1)OCCO2 ?
Pemphigus Ab inh: -4.7*; LANA-H2A inh: 4; Arrestin-AP2 inh: 35; T cell HTS: 318; HDAC3 inh: 0

How did CC1CNC(=S)N(c2ccccc2)C1=O (stereo not drawn) do in these assays?
Pemphigus Ab inh: 99; Arrestin-AP2 inh: -4

How did Cc1cnc(C(=O)OCc2csc(CC(=O)Nc3ccccc3C)n2)cn1 do in these assays?
LANA-H2A inh: 1; Arrestin-AP2 inh: -5; T cell HTS: 529; JMJD2C inh: -14; HDAC3 inh: 2

What do the screens show for `O=C(Nc1ccccc1)c1ccccc1OCc1ccc(S(=O)(=O)N2CCOCC2)cc1`?
Pemphigus Ab inh: 67*; LANA-H2A inh: 4; Arrestin-AP2 inh: 0; T cell HTS: 211; JMJD2C inh: 43; HDAC3 inh: -1

Results for Cc1n[nH]c(=O)c2c(NC(=O)CSc3nn(-c4ccc(F)cc4)c(=S)s3)oc(C)c12 ?
Pemphigus Ab inh: 107; LANA-H2A inh: -1; Arrestin-AP2 inh: 4; T cell HTS: 207; HDAC3 inh: 45*

Results for CC(C)NC(=O)CSc1ccccc1C(=O)N1CCN(S(=O)(=O)Cc2ccccc2)CC1 ?
Pemphigus Ab inh: 99; Arrestin-AP2 inh: 25

How did CCOC(=O)COc1ccc(Br)cc1C1NC(=O)NC(C)=C1C(=O)NCc1ccccc1 (stereo not drawn) do in these assays?
Pemphigus Ab inh: 104; LANA-H2A inh: 67*; Arrestin-AP2 inh: -13; T cell HTS: 366; JMJD2C inh: 3; HDAC3 inh: -6

What do the screens show for `Cc1ccc(Cl)cc1NC(=S)N1CCC(c2ccccc2)C1` (stereo not drawn)?
Pemphigus Ab inh: 94; LANA-H2A inh: 2; Arrestin-AP2 inh: -3; T cell HTS: 315; JMJD2C inh: -1; HDAC3 inh: 7

How did Cc1ccccc1C1CC(c2ccc(Br)cc2)Nc2nc(N)nn21 (stereo not drawn) do in these assays?
Pemphigus Ab inh: 99; LANA-H2A inh: 17*; Arrestin-AP2 inh: -9; T cell HTS: 196; JMJD2C inh: -5; HDAC3 inh: 2

What do the screens show for `O=c1c2ccccc2sn1-c1ccccc1`?
Pemphigus Ab inh: inconclusive; LANA-H2A inh: -4; Arrestin-AP2 inh: 43; T cell HTS: 187; JMJD2C inh: -6; HDAC3 inh: 49*

What do the screens show for `Cc1ccc(C2=CC(c3cccs3)n3nnnc3N2)cc1` (stereo not drawn)?
LANA-H2A inh: 23*; Arrestin-AP2 inh: 10; T cell HTS: 321; JMJD2C inh: 0; HDAC3 inh: 6

Screens deposited in PubChem by several laboratories.
